The source of these data is ChEMBL document CHEMBL4619801, “Discovery of Phthalazinone Derivatives as Novel Hepatitis B Virus Capsid Inhibitors” (J Med Chem, 2020).

The CC50 is the concentration that lowers cell viability or growth by half.

Data set [1] is described as follows: Toxicity in human HepG2.2.15 cells. In kind it is cell-based, HepG2 2.2.15. The gist of the method: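 HepG2.2.15 cells seeded at 4 × 10³ cells/well and exposed to a range of compound concentrations for 8 days. MTT (final 2.5 mg/mL) was added for 1 h at 37 °C, then cells were lysed in 10% SDS/50% DMF, pH 7.2. OD was read at 570 nm and % cell death calculated. CC50 is the mean ± SD of at least two independent determinations.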

Data set [2] is described as follows: Half life in Sprague-Dawley rat at 2 mg/kg, iv dosed as single administration. Format: ADME, organism-based. Particulars: in vivo.
Data set [3] can be described thus: Drug metabolism in human liver microsomes assessed as compound level by measuring LC-MS area at 3 uM in presence of NADPH incubated for 60 mins by UPLC-UV/QTOF MS analysis. Particulars: 1 h. In kind it is ADME, Microsome. The procedure, abridged: (§1)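 Each incubation held liver microsomes (human, monkey, dog, rat or mouse) at 0.5 mg/mL with 3.0 μM compound in 100 mM potassium phosphate, pH 7.4. After 3 min prewarming at 37 °C, the reaction was started with 1 mM NADPH. It was stopped at 60 min with ice-cold acetonitrile. Parent remaining and metabolites were judged from relative UV area.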
A general note: Microsomes from liver hold many membrane-bound enzymes, among them those of drug oxidation.

Data set [4] in a line: Drug metabolism in monkey liver microsomes assessed as compound level by measuring LC-MS area at 3 uM in presence of NADPH incubated for 60 mins by UPLC-UV/QTOF MS analysis. Format: ADME, Macaca mulatta, Microsome. Particulars: rhesus monkey, 1 h. The gist of the method:
as §1

The nature of data set [5]: Drug metabolism in monkey liver microsomes assessed as compound level by measuring UV-area of metabolite-M1 at 3 uM in presence of NADPH incubated for 60 mins by UPLC-UV/QTOF MS analysis. Format: ADME, Macaca mulatta, Microsome. Particulars: rhesus monkey, 1 h. The procedure, abridged:
as §1

A short description of data set [6]: Drug metabolism in mouse liver microsomes assessed as compound level by measuring UV-area of metabolite-M1 at 3 uM in presence of NADPH incubated for 60 mins by UPLC-UV/QTOF MS analysis. In kind it is ADME, Microsome. Particulars: 1 h. The procedure, abridged:
as §1

Data set [7] can be described thus: Drug metabolism in monkey liver microsomes at 3 uM in presence of NADPH incubated for 60 mins by UPLC-UV/QTOF MS analysis relative to control. Format: ADME, Macaca mulatta, Microsome. Particulars: rhesus monkey, read-out: Drug metabolism. The gist of the method:
as §1

The nature of data set [8]: Cytotoxicity in human HepG2.2.15 cells assessed as reduction in cell viability incubated for 8 days by MTT assay. In kind it is cell-based, HepG2 2.2.15. The procedure, abridged: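 This was run in the same 8-day HepG2.2.15 cultures. After the medium was removed, MTT was added (final 2.5 mg/mL) for 1 h at 37 °C. Cells were lysed in 10% SDS/50% DMF, pH 7.2, and OD was read at 570 nm to give % cell death. CC50 was averaged with SD from at least two independent determinations.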
A general note: Formazan colour is commonly taken as a measure of viable cells.

As to `Cc1cc(-c2ccc(F)nc2F)nn(Cc2ccc(Cl)cc2)c1=O`, the CC50 in data set [1] was determined as 90.6 µM. In data set [2], the t1/2 turned out to be 2.03 h. The Activity in data set [3] was 13.5 ×10³ No_unit; in data set [4], 5.42 ×10³ No_unit; in data set [5], 113 ×10³ No_unit; in data set [6], 117 ×10³ No_unit. Further, the metabolised at 1 h, 3 µM in data set [7] stood at 73%. For the same molecule, the half-maximal cytotoxic concentration (CC50) at 192 h in data set [8] turned out to be 83.8 µM.
